Laboratory results as given in ChEMBL document CHEMBL4732044, “Discovery of a promising agent IQZ23 for the treatment of obesity and related metabolic disorders” (Eur J Med Chem, 2020).
Active and inactive are the calls of the source. No cut-off for these calls is given here.

Key:
3T3-L1 [1] = assay: Activation of AMPK pathway in mouse 3T3-L1 cells assessed as increase in NRF2 mRNA expression at 1 uM after 24 hrs by RT-qPCR analysis; format: cell-based; settings: filed as activator
3T3-L1 [2] = assay: Activation of AMPK pathway in mouse 3T3-L1 cells assessed as increase in ACSL mRNA expression at 1 uM after 24 hrs by RT-qPCR analysis; format: cell-based; settings: filed as activator
3T3-L1 [3] = assay: Inhibition of mouse 3T3-L1 cells adipocyte differentiation assessed as reduction in adipogenic cocktail-induced fatty acid synthase protein expression at 0.3 to 1 uM after 6 days by Western blot analysis; format: functional, cell-based; settings: dose 0.3-1 µM, time 6.0 day
In short: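 3T3-L1 preadipocytes were differentiated with cocktail for 3 days, then insulin medium for 3 days, with compound (0.3 or 1 µM) present throughout. Cells were harvested on day 6 and proteins measured by Western blot, with densitometry normalized to actin.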

Mus musculus [4] = assay: Antiobesity activity in high fat diet-induced obese C57BL/6J mouse model assessed as decrease in body weight at 20 mg/kg, ip administered for every other days for 6 weeks; format: functional, organism-based
In short: (§1)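 Male C57BL/6J mice (7–8 weeks) fed HFC diet (60% fat, 1% cholesterol) for up to 14 weeks. From week 9, given 20 mg/kg i.p. every other day for 6 weeks in saline with 10% ethanol and 10% castor oil, or vehicle. Body weight and food intake recorded daily. At end, mice fasted 6 h, anesthetized, and blood collected into EDTA. Plasma chemistry run on an auto-analyzer; insulin by ultra-sensitive ELISA.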

Mus musculus [5] = assay: Antiobesity activity in high fat diet-induced obese C57BL/6J mouse model assessed as decrease in TG level at 20 mg/kg, ip administered for every other days for 6 weeks by Oil-red O staining based assay; format: functional, organism-based
In short: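 Male C57BL/6J mice on HFC diet, dosed 20 mg/kg i.p. every other day for 6 weeks. Tissues fixed in 4% formaldehyde, paraffin-embedded, cut into 4 µm sections and stained with H&E or Oil-red O. Six random fields per sample scored blind.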

3T3-L1 [6] = assay: Inhibition of mouse 3T3-L1 cells adipocyte differentiation assessed as reduction in adipogenic cocktail-induced SREBP-1c protein expression at 0.3 to 1 uM after 24 hrs by Western blot analysis; format: functional, cell-based; settings: dose 0.3-1 µM
In short: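 3T3-L1 preadipocytes were exposed to adipogenic cocktail with compound (0.3 or 1 µM) and harvested on day 1. Lysates were resolved by SDS-PAGE, immunoblotted (primary antibody overnight at 4 °C, HRP secondary) and quantified by densitometry normalized to actin.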

3T3-L1 [7] = assay: Activation of AMPK pathway in mouse 3T3-L1 cells assessed as increase in TFAM mRNA expression at 0.3 to 1 uM after 24 hrs by RT-qPCR analysis; format: cell-based; settings: filed as activator, dose 0.3-1 µM
Mus musculus [8] = assay: Antiobesity activity in high fat diet-induced obese C57BL/6J mouse model assessed as AST level at 20 mg/kg, ip administered for every other days for 6 weeks by auto-analyzer method (reference value: 341.6 +/- 23.8 U/L); format: functional; in short: as §1
3T3-L1 [9] = assay: Lipid lowering activity in mouse 3T3-L1 cells assessed as reduction in adipogenic cocktail-induced triglyceride levels at 1 uM incubated for 6 days by Oil-red O staining based assay; format: functional, cell-based; settings: time 6.0 day
In short: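 Differentiating 3T3-L1 cells were treated at 1 µM for 6 days, then washed with PBS and fixed in 4% formaldehyde for 1 h. Cells were stained with 0.3% Oil Red O for 30 min at room temperature in the dark and imaged at ×200.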

[10] = AUC(0 to infinity) in Sprague-Dawley rat at 2 mg/kg, iv up to 24 hrs by LC-MS/MS analysis; format: ADME, organism-based; design: route intravenous, dose 2 mg/kg, time <=24; settings: in vivo
In short: (§2)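 Male Sprague-Dawley rats (180-220 g, n = 3) received a single intravenous dose of 2 mg/kg in ethanol/saline (5:95). Blood was sampled at 0, 30 min, 1, 2, 4, 8, 12 and 24 h after dosing and centrifuged to plasma. Plasma drug levels were measured by LC-MS/MS, and pharmacokinetic parameters were calculated from the concentration-time data.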

[11] = AUC(0 to t) in Sprague-Dawley rat at 2 mg/kg, iv up to 24 hrs by LC-MS/MS analysis; format: ADME, organism-based; design: route intravenous, dose 2 mg/kg, time <=24; settings: in vivo; in short: as §2
Mus musculus [12] = assay: Antiobesity activity in high fat diet-induced obese C57BL/6J mouse model assessed as decrease in fat mass at 20 mg/kg, ip administered for every other days for 6 weeks; format: functional, organism-based
C2C12 = assay: Activation of AMPK pathway in mouse C2C12 cells assessed as increase in glucose uptake at 1 uM after 6 hrs in presence of LY-294002 by 2-NBDG/Hoechst 33342 staining based Confocal microscopic method; format: cell-based; settings: filed as activator
In short: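 C2C12 myoblasts kept in DMEM with 10% FBS and 1% penicillin/streptomycin at 37 °C under 5% CO2.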

Mus musculus [13] = assay: Antiobesity activity in high fat diet-induced obese C57BL/6J mouse model assessed as decrease in AUC of ITT at 20 mg/kg, ip administered for every other days for 6 weeks by ITT method; format: functional, organism-based
In short: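 Male C57BL/6J mice on HFC diet dosed i.p. For GTT, after 3 weeks of treatment: 6 h fast, then i.p. glucose 2 g/kg. For ITT, after 6 weeks: 6 h fast, then i.p. insulin 0.4 U/mouse. Tail-vein glucose measured at 0, 15, 30, 60 and 120 min; AUC calculated.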

Mus musculus [14] = assay: Antiobesity activity in high fat diet-induced obese C57BL/6J mouse model assessed as decrease in lean mass at 20 mg/kg, ip administered for every other days for 6 weeks; format: functional, organism-based
3T3-L1 [15] = assay: Activation of AMPK pathway in adipogenic cocktail-induced mouse 3T3-L1 cells assessed as increase in AMP to ATP ratio at 0.3 to 1 uM after 24 hrs; format: cell-based; settings: filed as activator, dose 0.3-1 µM
Mus musculus [16] = assay: Anti-hyperglycemic activity in high fat diet-induced obese C57BL/6J mouse model assessed as decrease in blood glucose level at 20 mg/kg, ip after 6 hrs; format: functional, organism-based
In short: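 C57BL/6J mice fed HFC diet (60% fat, 1% cholesterol). Single i.p. injection of saline or compound at 20 mg/kg. Blood glucose measured with a glucose monitor at 0, 0.5, 1, 2, 4, 8, 12 and 24 h.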

3T3-L1 [17] = assay: Cytotoxicity against mouse 3T3-L1 cells assessed as change in LDH releasing level at 5 uM after 6 days by LDH releasing assay; format: cell-based; settings: 3t3-l1, 144 h, time 6 day
In short: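 Differentiating 3T3-L1 cells were treated at 5 µM for 6 days. Plates were centrifuged and LDH activity in the supernatant was read at 490 nm. Release was expressed as fold = (treated − blank)/(control − blank), with untreated cells as blank and vehicle-differentiated control set to 1.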

[18] = Apparent volume of distribution in Sprague-Dawley rat at 2 mg/kg, iv up to 24 hrs by LC-MS/MS analysis; format: ADME, organism-based; settings: in vivo, read-out: Vz
In short: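 Male SD rats (180–220 g, n = 3) received compound in ethanol/saline (5:95), either intravenously at 2 mg/kg or intragastrically at 5 mg/kg. Plasma was sampled at 0, 0.5, 1, 2, 4, 8, 12 and 24 h. Concentrations were measured by LC-MS/MS, and PK parameters were calculated from the concentration–time data.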

Mus musculus [19] = assay: Antiobesity activity in high fat diet-induced obese C57BL/6J mouse model assessed as ALT level at 20 mg/kg, ip administered for every other days for 6 weeks by auto-analyzer method (reference value: 231.9 +/- 18.5 U/L); format: functional; in short: as §1

Structure (SMILES) | Activity (3T3-L1 [1]) | Activity (3T3-L1 [2]) | inhibition (3T3-L1 [3]) | Activity (Mus musculus [4]) | Activity (Mus musculus [5]) | inhibition (3T3-L1 [6]) | Activity (3T3-L1 [7]) | Activity (Mus musculus [8]) | Activity (3T3-L1 [9]) | AUC(0-inf) [10] | AUC(0-t) at 24 h [11] | Activity (Mus musculus [12]) | Activity (C2C12) | Activity (Mus musculus [13]) | Activity (Mus musculus [14]) | Activity (3T3-L1 [15]) | Activity (Mus musculus [16]) | Activity (3T3-L1 [17]) | Vd [18] | Activity (Mus musculus [19])
CN(C)CCCNc1nc(-c2[nH]c3ccccc3c2C=O)nc2ccccc12 | Active | Active |  |  |  |  |  |  |  |  |  |  |  |  |  |  |  |  |  | 
COc1ccc2[nH]c(-c3nc(NCCCCN4CCCC4)c4ccccc4n3)c(C=O)c2c1 |  |  | Active | Active | Active | Active | Active | 163.7 U/L | Active | 314 ng·h/mL | 308 ng·h/mL | Active | Active | Active | Active | Active | Active | Non-Toxic | 40.7 L/kg | 52 U/L
